Experimental data published in ChEMBL document CHEMBL2029325, “Fused piperidines as a novel class of potent and orally available transient receptor potential melastatin type 8 (TRPM8) antagonists” (J Med Chem, 2012).
≈ marks a conversion by molar mass, not a printed value. Calls of active or inactive are those of the source. The calls are words filed in the database; no cut-off is given here.

Tests used:
[1] = biological target: Transient receptor potential cation channel subfamily M member 8 (Rattus norvegicus, UniProt Q8R455); experiment: Antagonist activity at rat TRPM8 expressed in CHO cells assessed as inhibition of icilin-induced Ca2+ influx incubated 2.5 mins prior icilin induction by flash luminometry; type: functional, cell-based
Sequence of Transient receptor potential cation channel subfamily M member 8 (Q8R455 whole entry): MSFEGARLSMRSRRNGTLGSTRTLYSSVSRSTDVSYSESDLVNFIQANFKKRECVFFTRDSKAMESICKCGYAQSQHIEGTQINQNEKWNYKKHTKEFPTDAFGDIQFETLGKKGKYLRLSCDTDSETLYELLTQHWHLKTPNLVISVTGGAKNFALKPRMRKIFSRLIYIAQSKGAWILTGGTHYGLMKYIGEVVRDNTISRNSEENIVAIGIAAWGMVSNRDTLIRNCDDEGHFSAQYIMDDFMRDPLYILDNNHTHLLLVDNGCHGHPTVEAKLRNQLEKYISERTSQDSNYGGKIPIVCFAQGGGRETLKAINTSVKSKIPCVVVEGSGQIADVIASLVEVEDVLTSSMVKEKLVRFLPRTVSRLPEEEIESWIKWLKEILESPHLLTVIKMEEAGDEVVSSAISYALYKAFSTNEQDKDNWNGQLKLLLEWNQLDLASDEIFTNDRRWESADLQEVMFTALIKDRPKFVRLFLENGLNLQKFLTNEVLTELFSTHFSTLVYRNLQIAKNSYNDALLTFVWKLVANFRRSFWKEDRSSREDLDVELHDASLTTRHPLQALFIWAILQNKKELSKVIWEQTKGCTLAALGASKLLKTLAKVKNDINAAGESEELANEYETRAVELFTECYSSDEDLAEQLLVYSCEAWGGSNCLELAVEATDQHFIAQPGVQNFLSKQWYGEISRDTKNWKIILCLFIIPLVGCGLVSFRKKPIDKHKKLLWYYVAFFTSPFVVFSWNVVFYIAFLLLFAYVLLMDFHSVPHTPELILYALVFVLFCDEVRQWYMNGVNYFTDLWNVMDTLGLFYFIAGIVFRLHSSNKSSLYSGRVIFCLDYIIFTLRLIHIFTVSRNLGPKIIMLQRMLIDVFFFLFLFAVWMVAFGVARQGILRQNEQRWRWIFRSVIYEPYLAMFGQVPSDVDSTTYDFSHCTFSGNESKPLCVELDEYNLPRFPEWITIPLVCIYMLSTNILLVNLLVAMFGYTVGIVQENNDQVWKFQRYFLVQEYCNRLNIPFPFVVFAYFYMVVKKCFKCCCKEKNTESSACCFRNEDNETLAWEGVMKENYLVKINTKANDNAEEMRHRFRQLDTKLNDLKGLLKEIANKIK
Summary of the method: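 CHO cells stably expressing rat TRPM8 under a tetracycline-inducible T-REx system, co-transfected with aequorin. Seeded 24 h before assay; expression induced with 0.5 μg/mL tetracycline. Luminescence was read on a CCD-camera luminometer.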

[2] = Intrinsic clearance in CD1 rat liver microsomes at 1 uM after 30 mins; type: ADME, Microsome; conditions: read-out: CLH
[3] = AUC (infinity) in Sprague-Dawley rat at 2 mg/kg, iv by LC-MS/MS analysis; type: ADME, organism-based; parameters: time infinity, dose 2 mg/kg, route intravenous; conditions: plasma
Summary of the method: (§1)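 Fed male Sprague–Dawley rats, n = 3, given 2 mg/kg iv in DMSO. Measured by LC/MS/MS; noncompartmental analysis; mean(SD).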

[4] = Volume of distribution at steady state in Sprague-Dawley rat at 2 mg/kg, iv by LC-MS/MS analysis; type: ADME, organism-based; parameters: dose 2 mg/kg, route intravenous; conditions: in vivo, read-out: Vdss; summary of the method: as §1
[5] = AUC (infinity) in Sprague-Dawley rat at 10 mg/kg, po by LC-MS/MS analysis; type: ADME, organism-based; parameters: time infinity, dose 10 mg/kg, route oral; conditions: plasma
Summary of the method: (§2)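 Fasted male Sprague–Dawley rats, n = 3, given 10 mg/kg by oral gavage as a suspension in 5% Tween 80/Oraplus. Plasma taken predose and at 0.25, 0.5, 1, 2, 4, 6, 8, 12 and 16 h. Measured by LC/MS/MS; noncompartmental analysis; mean(SD).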

[6] = Cmax in Sprague-Dawley rat at 10 mg/kg, po by LC-MS/MS analysis; type: ADME, organism-based; parameters: dose 10 mg/kg, route oral; conditions: in vivo; summary of the method: as §2
[7] = Oral bioavailability in Sprague-Dawley rat at 10 mg/kg by LC-MS/MS analysis; type: ADME, organism-based; conditions: in vivo; summary of the method: as §2
Rattus norvegicus [8] = experiment: Antinociceptive activity in po dosed Sprague-Dawley rat assessed as inhibition of icilin-induced wet-dog shakes administered 90 mins prior icilin challenge measured for 30 mins; type: functional, organism-based
Summary of the method: (§3)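 Male Sprague–Dawley rats (220–300 g, n = 5–13/treatment) were habituated 30 min to the room, then 20 min to an observation cylinder, kept out of sight of other rats. Compound or vehicle (5% Tween 80/Oraplus) given po 90 min before icilin (0.5 mg/kg ip in 100% PEG 400). Wet-dog shakes counted for 30 min afterwards.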

Rattus norvegicus [9] = experiment: Antinociceptive activity in Sprague-Dawley rat assessed as inhibition of icilin-induced wet-dog shakes at 3 mg/kg, po administered 90 mins prior icilin challenge measured for 30 mins; type: functional; summary of the method: as §3
Rattus norvegicus [10] = experiment: Antinociceptive activity in Sprague-Dawley rat assessed as inhibition of icilin-induced wet-dog shakes at 30 mg/kg, po administered 90 mins prior icilin challenge measured for 30 mins; type: functional; summary of the method: as §3
Plasma [11] = experiment: Plasma concentration in Sprague-Dawley rat at 30 mg/kg, po; type: ADME, organism-based; parameters: dose 30 mg/kg, route oral; conditions: in vivo
Summary of the method: (§4)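 Male Sprague–Dawley rats (n = 8 per group) dosed po in 5% Tween 80/Oraplus 90 min before icilin challenge in the wet-dog-shake study. Plasma collected 2 h after oral dosing.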

Rattus norvegicus [12] = experiment: Antinociceptive activity in Sprague-Dawley rat assessed as inhibition of icilin-induced wet-dog shakes at 100 mg/kg, po administered 90 mins prior icilin challenge measured for 30 mins; type: functional, organism-based; parameters: dose 100 mg/kg; summary of the method: as §3
Plasma [13] = experiment: Plasma concentration in Sprague-Dawley rat at 100 mg/kg, po; type: ADME, organism-based; parameters: dose 100 mg/kg, route oral; conditions: in vivo; summary of the method: as §4

Row | IC50 [1] [nM] | microsomal CLint at 1 µM [2] [µL/min/mg] | SMILES | other results
1 | 230 | 164 | O=C(Nc1ccc(F)cc1)N1CCc2ccoc2C1c1ccc(C(F)(F)F)cc1 (centres undefined) | –
2 | 180 | 123 | O=C(Nc1ccc(F)cc1)N1CCn2cccc2C1c1ccc(C(F)(F)F)cc1 (centres undefined) | –
3 | 600 | 342 | O=C(Nc1ccccc1F)N1CCc2sccc2C1c1ccc(C(F)(F)F)cc1 (centres undefined) | –
4 | 140 | > 399 | O=C(Nc1ccccc1)N1CCc2sccc2C1c1ccccc1Cl (centres undefined) | –
5 | 2270 | > 399 | O=C(Nc1ccccc1)N1CCc2sccc2C1c1ccccc1F (centres undefined) | –
6 | 2890 | > 399 | O=C(Nc1ccccc1)N1CCc2sccc2C1c1cccc(Cl)c1 (centres undefined) | –
7 | 1630 | 162 | O=C(Nc1ccc(Cl)cc1)N1CCc2sccc2C1c1ccc(C(F)(F)F)cc1 (centres undefined) | –
8 | > 20000 | > 399 | FC(F)(F)c1ccc(C2c3ccsc3CCN2Cc2ccccc2)cc1 (centres undefined) | –
9 | 340 | 64 | O=C(Nc1ccc(F)cc1)N1Cc2ccccc2C1c1ccc(C(F)(F)F)cc1 (centres undefined) | –
10 | > 20000 | 248 | O=C(c1ccc(F)cc1)N1CCc2sccc2C1c1ccc(C(F)(F)F)cc1 (centres undefined) | –
11 | 5570 | > 399 | O=C(Nc1ccccc1)N1CCc2sccc2C1C1CC1 (centres undefined) | –
12 | 260 | 109 | O=C(Nc1ccc(F)cc1)N1CCc2occc2C1c1ccc(C(F)(F)F)cc1 (centres undefined) | –
13 | 293 | > 399 | CCCC1c2ccsc2CCN1C(=O)Nc1ccccc1 (centres undefined) | –
14 | 560 | > 399 | O=C(Nc1ccccc1)N1CCc2sccc2C1c1ccc(Cl)cc1 (centres undefined) | –
15 | 1830 | > 399 | O=C(Nc1ccccc1)N1CCc2sccc2C1c1cccc(C(F)(F)F)c1 (centres undefined) | –
16 | > 20000 | 146 | O=C(Nc1ccc(F)cc1)N1CCCc2ccccc2C1c1ccc(C(F)(F)F)cc1 (centres undefined) | –
17 | 190 | 34 | O=C(Nc1ccc(F)cc1)N1CCc2ccc(F)cc2C1c1ccc(C(F)(F)F)cc1 (centres undefined) | –
18 | 890 | > 399 | O=C(Cc1ccc(F)cc1)N1CCc2sccc2C1c1ccc(C(F)(F)F)cc1 (centres undefined) | –
19 | > 20000 | 180 | O=C(Nc1ccccc1)N1CCc2sccc2C1 | –
20 | 1840 | > 399 | O=C(Nc1ccccc1)N1CCc2sccc2C1c1ccc(F)cc1 (centres undefined) | –
21 | 780 | 278 | O=C(Nc1cccc(F)c1)N1CCc2sccc2C1c1ccc(C(F)(F)F)cc1 (centres undefined) | –
22 | > 20000 | > 399 | O=C(c1cccc(F)c1)N1CCc2sccc2C1c1ccc(C(F)(F)F)cc1 (centres undefined) | –
23 | – | – | O=C(Nc1ccc(F)cc1)N1CCc2ccccc2[C@H]1c1ccc(C(F)(F)F)cc1 | AUC(0-inf) [3]: 763 ng·h/mL; Vd [4]: 15.3 L/kg; AUC(0-inf) [5]: 1750 ng·h/mL; Cmax [6]: 265 ng/mL; bioavailability [7]: 57%; EC50 (Rattus norvegicus [8]): 0.209 µg/mL (≈ 0.504 µM); inhibition (Rattus norvegicus [8]): Dose-dependent effect; inhibition in vivo at 3 mg/kg (Rattus norvegicus [9]): 30%; inhibition in vivo at 30 mg/kg (Rattus norvegicus [10]): > 80%; Cp (Plasma [11]): 460 ng/mL
24 | 100 | 48 | O=C(Nc1ccc(F)cc1)N1CCc2c(F)cccc2C1c1ccc(C(F)(F)F)cc1 (centres undefined) | –

Row | IC50 [1] [nM] | microsomal CLint at 1 µM [2] [µL/min/mg] | SMILES | other results
25 | 1260 | > 399 | CC(C)C(=O)N1CCc2sccc2C1c1ccc(C(F)(F)F)cc1 (centres undefined) | –
26 | – | – | O=C(Nc1ccc(F)cc1)N1CCc2ccccc2[C@@H]1c1ccc(C(F)(F)F)cc1 | AUC(0-inf) [3]: 347 ng·h/mL; Vd [4]: 15.8 L/kg; inhibition (Rattus norvegicus [12]): inactive; Cp (Plasma [13]): 521 ng/mL
27 | 1390 | > 399 | CCCC1c2ccsc2CCN1C(=O)Nc1ccc(Cl)cc1 (centres undefined) | –
28 | 6800 | – | CC1c2ccsc2CCN1C(=O)Nc1ccccc1 (centres undefined) | –
29 | 2660 | 285 | O=C(Nc1ccc(F)cc1)N1CCCCC1c1ccc(C(F)(F)F)cc1 (centres undefined) | –
30 | 1690 | > 399 | O=C(Nc1ccccc1)N1CCc2sccc2C1c1ccccc1 (centres undefined) | –
31 | 302 | 40 | O=C(Nc1ccc(F)cc1)N1CCc2cc(F)ccc2C1c1ccc(C(F)(F)F)cc1 (centres undefined) | –
32 | 290 | 211 | O=C(Nc1ccccc1)N1CCc2sccc2C1c1ccc(C(F)(F)F)cc1 (centres undefined) | –
33 | 340 | 178 | O=C(Nc1ccc(F)cc1)N1CCc2sccc2C1c1ccc(C(F)(F)F)cc1 (centres undefined) | –
34 | 1430 | 23 | O=C(Nc1ccc(F)cc1)N1CCc2nc[nH]c2C1c1ccc(C(F)(F)F)cc1 (centres undefined) | –
35 | 260 | 36 | Cn1cnc2c1CCN(C(=O)Nc1ccc(F)cc1)C2c1ccc(C(F)(F)F)cc1 (centres undefined) | –
36 | 93 | 110 | O=C(Nc1ccc(F)cc1)N1CCc2scnc2C1c1ccc(C(F)(F)F)cc1 (centres undefined) | –
37 | > 20000 | > 399 | O=C(N1CCOCC1)N1CCc2sccc2C1c1ccc(C(F)(F)F)cc1 (centres undefined) | –
38 | > 20000 | > 399 | FC(F)(F)c1ccc(C2NCCc3sccc32)cc1 (centres undefined) | –
39 | 150 | 206 | O=C(Nc1ccc(F)cc1)N1CCc2ccsc2C1c1ccc(C(F)(F)F)cc1 (centres undefined) | –
40 | > 20000 | – | CC(C)CN1CCc2sccc2C1c1ccc(C(F)(F)F)cc1 (centres undefined) | –
41 | 790 | 43 | O=C(Nc1ccc(F)cc1)N1CCc2cccc(F)c2C1c1ccc(C(F)(F)F)cc1 (centres undefined) | –
42 | 240 | > 399 | O=C(Nc1ccccc1)N1CCc2sccc2C1c1ccccc1C(F)(F)F (centres undefined) | –
43 | 1210 | > 399 | O=C(NC1CC1)N1CCc2sccc2C1c1ccc(C(F)(F)F)cc1 (centres undefined) | –
44 | 550 | > 399 | CC(C)NC(=O)N1CCc2sccc2C1c1ccc(C(F)(F)F)cc1 (centres undefined) | –
45 | > 20000 | < 14 | CC(C)N1CCc2sccc2C1c1ccc(C(F)(F)F)cc1 (centres undefined) | –
46 | 1320 | > 399 | O=C(Nc1ccccc1)N1CCc2sccc2C1c1cccc(F)c1 (centres undefined) | –
47 | 510 | > 399 | O=C(c1ccccc1F)N1CCc2sccc2C1c1ccc(C(F)(F)F)cc1 (centres undefined) | –
48 | 2320 | 203 | COc1ccc(NC(=O)N2CCc3sccc3C2c2ccc(C(F)(F)F)cc2)cc1 (centres undefined) | –
